Assay results: ChEMBL document CHEMBL4622986, “Synthesis and Anti-HCV Activity of Sugar-Modified Guanosine Analogues: Discovery of AL-611 as an HCV NS5B Polymerase Inhibitor for the Treatment of Chronic Hepatitis C” (J Med Chem, 2020)
Activity calls are given as the source filed them. The calls are words filed in the database; no cut-off is given here.

Legend:
[1] = Prodrug activation in human hepatocytes assessed as nucleoside monophosphate metabolite formation per million cells incubated for 24 hrs; assay type: ADME, cell-based, Hepatocyte
In short: (§1)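 Primary human hepatocytes (1.5-2 million cells/well) acclimated overnight at 37 °C, 5% CO2, then incubated 24 h with 50 μM extracellular compound. Cells washed with cold 0.9% NaCl and lysed in 70/30 methanol/water. Extract dried and reconstituted, then analysed by LC-MS/MS with an internal standard; reported as pmol per million cells.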

Hepatitis C virus = test: Antiviral activity against HCV con1 subgenomic replicon infected in human HuH7 cells assessed as reduction in viral RNA level by qRT-PCR analysis; assay type: functional, organism-based, Hepacivirus hominis; conditions: isolate Con1, Huh-7
In short: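 Huh-7 cells carrying a subgenomic Con1 HCV replicon (neomycin phosphotransferase, kept under 0.25 mg/ml G418) were exposed to serially diluted compound in DMEM with 2% FBS and 0.5% DMSO, without G418, at 37 °C. Total RNA was extracted and HCV RNA copies were measured by multiplex QRT-PCR (Taqman). EC50 was obtained by 4-parameter curve fit.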

[2] = Cytotoxicity against human HuH7 cells infected with HCV con1 subgenomic replicon assessed as reduction in cell viability measured after 3 days by CellTiter-blue cell viability assay; assay type: cell-based, Huh-7
In short: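 Run in the replicon-bearing Huh-7 cells under the same settings as the antiviral read (DMEM, 2% FBS, 0.5% DMSO, no G418, 37 °C). After 3 days of treatment, viability was read with CellTiter-Blue and CC50 was derived by curve fitting.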

[3] = Prodrug activation in human hepatocytes assessed as [[(2S,3S,4R,5R)-5-(2-amino-6-oxo-1H-purin-9-yl)-2,4-difluoro-3-hydroxy-4-methyl-tetrahydrofuran-2-yl]methoxy-hydroxy-phosphoryl]phosphono hydrogen phosphate metabolite formation per million cells at 50 uM incubated for 24 hrs by LC-MS/MS analysis; assay type: ADME, cell-based, Hepatocyte; in short: as §1
[4] = Prodrug activation in Beagle dog assessed as [[(2S,3S,4R,5R)-5-(2-amino-6-oxo-1H-purin-9-yl)-2,4-difluoro-3-hydroxy-4-methyl-tetrahydrofuran-2-yl]methoxy-hydroxy-phosphoryl]phosphono hydrogen phosphate metabolite formation in liver at 9.69 mg/kg, po measured at 4 hrs post dose by LC-MS/MS analysis; assay type: ADME, organism-based, Canis lupus familiaris; conditions: in vivo
In short: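 Male non-naïve beagle dogs (n=2 per time point), fasted overnight, single oral dose of 9.69 mg/kg (5 mg/kg parent nucleoside equivalent) as a solution in 40% PEG400 in water. Animals anesthetized with pentobarbital before liver collection. Liver NTP measured by negative-ion LC-MS/MS against standards spiked into blank liver homogenate.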

[5] = Selectivity index, ratio of CC50 for human HuH7 cells infected with HCV con1 subgenomic replicon to EC50 for HCV con1 subgenomic replicon; assay type: toxicity; conditions: read-out: Ratio CC50/EC50
In short: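 Ratio of CC50 (CellTiter-Blue viability after 3 days) to EC50 (HCV RNA by QRT-PCR). Both were measured in Huh-7 Con1 subgenomic replicon cells in DMEM with 2% FBS and 0.5% DMSO at 37 °C.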

[6] = Cytotoxicity against human MT4 cells incubated for 8 days by cellTiter-Glo assay; assay type: cell-based
In short: (§2)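 Cells (1×10^5/well) on collagen I-coated wells, first kept 8 days in recommended medium without drug, then exposed to compound for 8 days with refeeding every other day. Viability read by CellTiter-Glo luminescence; CC50 derived by curve fitting.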

[7] = Cytotoxicity against human HuH7 cells incubated for 8 days by cellTiter-Glo assay; assay type: cell-based, Huh-7; in short: as §2
[8] = Cytotoxicity against human HepG2 cells incubated for 8 days by cellTiter-Glo assay; assay type: cell-based; in short: as §2
[9] = Cytotoxicity against human U937 cells incubated for 8 days by cellTiter-Glo assay; assay type: cell-based, U-937; in short: as §2
[10] = Cytotoxicity against human A549 cells incubated for 8 days by cellTiter-Glo assay; assay type: cell-based; in short: as §2
[11] = Cytotoxicity against human HeLa cells incubated for 8 days by cellTiter-Glo assay; assay type: cell-based; in short: as §2
[12] = target: RNA-directed RNA polymerase (Hepacivirus hominis, UniProt O39930); test: Inhibition of HCV NS5B RNA-dependent RNA polymerase activity assessed as reduction in radiolabeled ribonucleotide monophosphates incorporation into RNA using cIRES template measured after 2 hrs by microscintillation counting method
In short: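 Reactions contained 100 nM NS5B, 50 nM cIRES RNA template, 1 μM tritiated CTP, 1 μM ATP, 1 μM GTP and 0.5 μM UTP in 40 mM Tris-HCl pH 8.0, 20 mM NaCl, 3 mM DTT and 4 mM MgCl2, with serially diluted inhibitor. Incubation was 2 h at 30 °C, then TCA precipitation and scintillation counting of acid-insoluble RNA. Values are the mean of n ≥ 2 determinations.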

DNA polymerase beta = DNA polymerase beta (Homo sapiens, UniProt P06746); test: Inhibition of human DNA polymerase beta at 100 uM using calf DNA as substrate by microbeta scintillation counting method relative to control; conditions: human DNA polymerase beta enzyme, probe calf DNA
In short: (§3)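 Activated calf thymus DNA served as template for each polymerase, in 50 mM Tris-HCl pH 8.0, 60 mM KCl, 5 mM MgCl2 and 4 mM DTT with 2 μM each of dCTP, dATP and dGTP plus 2.5 μCi 3H-dTTP. Test NTP was at 100 μM. DNA products were precipitated with 20% TCA and counted by microplate scintillation. Results are reported as percent inhibition with standard deviation.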

Homo sapiens = species on record: Homo sapiens; test: Substrate activity at human mitochondrial RNA polymerase assessed as nucleotide incorporation into RNA at 100 uM using [33P]-labeled 5'-UUUUGCCGCGCC-3' and 3'-CGGCGCGGCACGTAAGGG-5' RNA/DNA primer/template by polyacrylamide gel electrophoresis method
In short: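 Single-turnover conditions: 100 nM 33P-labelled RNA/DNA primer/template with 320 nM human mitochondrial RNA polymerase in excess. Each NTP was tested at 100 μM. ATP, UTP and CTP gauged misincorporation opposite the templating CMP. Products were run on 22.5% TBE-urea sequencing gels and bands quantified by phosphorimager.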

[13] = target: RNA-directed RNA polymerase (Hepacivirus hominis) (UniProt O39930); test: Inhibition of HCV NS5B RNA-dependent RNA polymerase 10-mer elongation complex assessed as chain termination of RNA synthesis by measuring reduction in 11-mer RNA product formation at 100 uM incubated for 1 min by polyacrylamide gel based method
In short: (§4)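 The NS5B elongation complex was built from 6.5 μM NS5B, 20 μM pGG, 20 μM 20-nt RNA template, 25 μM ATP and 12.5 μM GTP (pH 7.0 buffer, 2 h, 30 °C), giving a 9-mer. It was extended to a 10-mer with 33P-CTP for 30 s, then pelleted, washed and resuspended. The complex was elongated with 100 μM of each NTP in 40 mM Tris pH 7.4, 150 mM NaCl, 2 mM MgCl2 and 5 mM DTT for 1 min at 30 °C. Products were resolved on 22.5% urea PAGE and quantified by phosphorimager.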

DNA polymerase gamma = test: Inhibition of human DNA polymerase gamma at 100 uM using calf DNA as substrate by microbeta scintillation counting method relative to control; conditions: human DNA polymerase gamma enzyme, probe calf DNA; in short: as §3
[14] = target: RNA-directed RNA polymerase (Hepacivirus hominis) (UniProt O39930); test: Inhibition of HCV NS5B RNA-dependent RNA polymerase 10-mer elongation complex assessed as chain termination of RNA synthesis by measuring reduction in 20-mer RNA product formation at 100 uM incubated for 1 min in presence of UTP and ATP by polyacrylamide gel based method; in short: as §4
[15] = Inhibition of RNA polymerase 2 in human HeLa cell nuclear extract assessed as reduction in RNA transcription by polyacrylamide gel electrophoresis method; assay type: cell-based
In short: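 In vitro transcription used HeLa cell nuclear extract. RNA products were resolved on 6% TBE-urea polyacrylamide gels.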

DNA polymerase alpha = target: T1, DNA polymerase alpha (Homo sapiens, UniProt P09884); test: Inhibition of human DNA polymerase alpha at 100 uM using calf DNA as substrate by microbeta scintillation counting method relative to control; conditions: human DNA polymerase alpha enzyme, probe calf DNA; in short: as §3
T1 sequence (P09884 whole entry): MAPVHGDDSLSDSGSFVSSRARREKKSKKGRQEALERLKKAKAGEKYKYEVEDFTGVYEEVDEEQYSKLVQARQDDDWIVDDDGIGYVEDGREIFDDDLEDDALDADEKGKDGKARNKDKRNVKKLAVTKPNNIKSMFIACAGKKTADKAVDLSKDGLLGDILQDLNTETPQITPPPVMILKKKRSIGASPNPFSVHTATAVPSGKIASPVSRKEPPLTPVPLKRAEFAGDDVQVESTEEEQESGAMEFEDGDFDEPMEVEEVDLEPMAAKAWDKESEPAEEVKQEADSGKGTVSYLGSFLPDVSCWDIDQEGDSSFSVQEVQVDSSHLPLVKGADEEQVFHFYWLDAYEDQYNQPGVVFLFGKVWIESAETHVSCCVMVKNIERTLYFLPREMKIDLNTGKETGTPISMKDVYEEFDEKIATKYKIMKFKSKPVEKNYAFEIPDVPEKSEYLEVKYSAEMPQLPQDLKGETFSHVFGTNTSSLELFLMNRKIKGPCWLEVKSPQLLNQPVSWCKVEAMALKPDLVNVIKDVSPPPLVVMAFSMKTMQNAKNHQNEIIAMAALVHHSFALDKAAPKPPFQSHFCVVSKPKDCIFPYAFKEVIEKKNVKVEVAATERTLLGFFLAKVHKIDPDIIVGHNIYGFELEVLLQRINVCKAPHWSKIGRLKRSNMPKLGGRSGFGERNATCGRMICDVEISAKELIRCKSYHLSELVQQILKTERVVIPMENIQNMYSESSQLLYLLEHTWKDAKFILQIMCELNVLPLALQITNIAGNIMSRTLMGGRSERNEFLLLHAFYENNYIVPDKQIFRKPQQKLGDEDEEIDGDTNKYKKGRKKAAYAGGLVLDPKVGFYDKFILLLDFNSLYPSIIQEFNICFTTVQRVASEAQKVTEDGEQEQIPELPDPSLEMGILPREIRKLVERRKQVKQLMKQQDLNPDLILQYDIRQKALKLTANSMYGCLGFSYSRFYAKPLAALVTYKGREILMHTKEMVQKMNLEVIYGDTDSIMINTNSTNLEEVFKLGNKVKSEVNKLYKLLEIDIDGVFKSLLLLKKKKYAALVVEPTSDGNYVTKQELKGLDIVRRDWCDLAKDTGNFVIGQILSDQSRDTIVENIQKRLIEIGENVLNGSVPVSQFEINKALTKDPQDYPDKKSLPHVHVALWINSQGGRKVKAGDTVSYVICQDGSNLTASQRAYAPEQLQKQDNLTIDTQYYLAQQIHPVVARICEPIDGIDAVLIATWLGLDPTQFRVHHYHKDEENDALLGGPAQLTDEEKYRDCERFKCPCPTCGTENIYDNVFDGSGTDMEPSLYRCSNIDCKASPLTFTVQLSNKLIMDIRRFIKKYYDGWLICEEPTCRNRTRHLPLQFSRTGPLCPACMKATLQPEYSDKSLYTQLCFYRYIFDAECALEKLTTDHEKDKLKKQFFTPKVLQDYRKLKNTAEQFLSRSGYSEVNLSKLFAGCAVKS

Sequence of RNA-directed RNA polymerase (Hepacivirus hominis) (O39930 1-591): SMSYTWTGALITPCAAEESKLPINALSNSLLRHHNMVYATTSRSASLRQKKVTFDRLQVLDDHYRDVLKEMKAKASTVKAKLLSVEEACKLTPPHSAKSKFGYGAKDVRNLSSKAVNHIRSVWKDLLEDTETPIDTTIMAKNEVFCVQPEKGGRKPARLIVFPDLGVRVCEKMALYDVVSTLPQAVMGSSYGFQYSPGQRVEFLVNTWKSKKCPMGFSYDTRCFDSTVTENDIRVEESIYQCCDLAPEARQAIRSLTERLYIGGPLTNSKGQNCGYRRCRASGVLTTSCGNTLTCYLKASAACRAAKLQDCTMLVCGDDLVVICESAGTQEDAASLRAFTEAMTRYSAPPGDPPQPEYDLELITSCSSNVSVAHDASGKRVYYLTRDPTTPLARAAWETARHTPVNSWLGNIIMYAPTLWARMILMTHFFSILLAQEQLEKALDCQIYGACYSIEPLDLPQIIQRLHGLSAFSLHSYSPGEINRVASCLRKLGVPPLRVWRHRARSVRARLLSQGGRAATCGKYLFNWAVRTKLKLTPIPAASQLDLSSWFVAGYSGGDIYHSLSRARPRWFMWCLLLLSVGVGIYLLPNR
Sequence of RNA-directed RNA polymerase (O39930 whole entry): as the sequence (O39930 1-591) above

SMILES | Drug metabolism [1] [pmol] | EC50 (Hepatitis C virus) [nM] | CC50 at 72 h [2] [µM] | Drug metabolism [3] [pmol] | Drug metabolism [4] [µM] | selectivity ratio [5] | CC50 at 192 h [6] [nM] | CC50 at 192 h [7] [nM] | CC50 at 192 h [8] [nM] | CC50 at 192 h [9] [nM] | CC50 at 192 h [10] [µM] | CC50 at 192 h [11] [µM] | IC50 [12] [nM] | inhibition at 100 µM (DNA polymerase beta) [%] | Activity (Homo sapiens) | inhibition [13] | inhibition at 100 µM (DNA polymerase gamma) [%] | inhibition [14] | IC50 [15] [µM] | inhibition at 100 µM (DNA polymerase alpha) [%]
CCOc1nc(N)nc2c1ncn2[C@@H]1O[C@](F)(CO[P@@](=O)(N[C@@H](C)C(=O)OC(C)C)Oc2ccccc2)[C@@H](O)[C@@]1(C)F | 105 | 5 | > 100 | 321 | 22.3 | > 20000 | – | – | – | – | – | – | – | – | – | – | – | – | – | –
CCOc1nc(N)nc2c1ncn2[C@@H]1O[C@](F)(CO[P@](=O)(N[C@@H](C)C(=O)OC(C)C)Oc2ccccc2)[C@@H](O)[C@@]1(C)F | 67.1 | 57 | > 100 | 174 | 6.33 | > 1700 | – | – | – | – | – | – | – | – | – | – | – | – | – | –
CCOc1nc(N)nc2c1ncn2[C@@H]1O[C@H](COP(=O)(N[C@@H](C)C(=O)OCC(C)(C)C)Oc2cccc3ccccc23)[C@@H](O)[C@@]1(C)O (some centres undefined) | – | 348 | 16.4 | – | – | 47.1 | 960 | 350 | 1500 | 170 | 7.8 | 13.4 | – | – | – | – | – | – | – | –
C[C@]1(F)[C@H](n2cnc3c(=O)[nH]c(N)nc32)O[C@](F)(COP(=O)(O)OP(=O)(O)OP(=O)(O)O)[C@H]1O | – | – | – | – | – | – | – | – | – | – | – | – | 160 | 16.3 | inactive | inactive | 29.8 | Active | > 100 | 73.2
